From PubChem
Arbovirus anti: arbovirus infection inhibition; arbovirus infection cell-based antiviral screen; inhibition, % at 10 µM; 200,000 tested, 0.37% active; in the data active = inhibition above about 30%
RAM inhibit: blocks the yeast RAM network. S. cerevisiae dse1pr::URA3 reporter, 5-FOA growth OD615, 2 d; analog-sensitive cbk1-as2 kinase mutant strain. inhibition, % at 50 µM. 190,000 tested, 1.8% active. AID 868;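 active = inhibition above a set limit, 3 SD over mean compound inhibition, cut at about 8.4% in these data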;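 also: inhibition rescues growth on 5-FOA so higher OD means more RAM inhibition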
ABCG2 inh: inhibitors of human ABCG2 transporter, ABCB1 counter-screen; Q9UNQ0; IgMXP3 cells, JC-1 efflux, flow cytometry; inhibition, % at 6.6 µM; 190,000 tested, 0.1% active; AID 1325;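 active = inhibition above 80%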
Target sequence (Q9UNQ0 whole entry, looked up): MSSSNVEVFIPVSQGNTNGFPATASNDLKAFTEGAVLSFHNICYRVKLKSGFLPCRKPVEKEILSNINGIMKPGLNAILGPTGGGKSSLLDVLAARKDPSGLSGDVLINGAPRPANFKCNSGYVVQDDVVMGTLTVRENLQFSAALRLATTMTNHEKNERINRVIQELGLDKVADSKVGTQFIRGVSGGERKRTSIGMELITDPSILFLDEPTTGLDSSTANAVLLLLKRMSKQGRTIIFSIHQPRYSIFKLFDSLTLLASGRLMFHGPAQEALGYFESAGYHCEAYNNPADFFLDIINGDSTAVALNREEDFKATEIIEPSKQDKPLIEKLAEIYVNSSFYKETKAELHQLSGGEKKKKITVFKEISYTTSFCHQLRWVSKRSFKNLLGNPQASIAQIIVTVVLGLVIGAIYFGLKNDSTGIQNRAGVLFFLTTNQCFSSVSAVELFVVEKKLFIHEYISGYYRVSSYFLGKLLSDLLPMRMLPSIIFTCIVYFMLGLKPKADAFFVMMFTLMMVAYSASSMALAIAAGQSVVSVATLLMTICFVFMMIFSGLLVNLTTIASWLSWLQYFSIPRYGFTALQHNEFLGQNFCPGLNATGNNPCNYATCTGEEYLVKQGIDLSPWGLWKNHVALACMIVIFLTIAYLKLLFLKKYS
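material = IgMXP3 (ABCG2) plus far-red-tagged CCRF-Adr (ABCB1) cells | amount = 3 million cells/mL, equal mix of both lines | also added = JC-1 transporter substrate | dosing = one concentration, 6.6 µM final | schedule = 10 min at 25 °C | measured by = flow cytometric JC-1 green MFI at 530 nm | read-out basis = percent efflux inhibition, scaled nicardipine 100% to DMSO 0%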
ABCB1 block: blocks JC-1 efflux by human ABCB1 transporter | CCRF-Adr cells, flow cytometry | 190,000 tested, 0.067% active | inhibition, % at 6.6 µM; in the data active = inhibition above about 40%;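 also: higher value means more JC-1 retained so stronger ABCB1 efflux block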
RAM 5-FOA: restores 5-FOA growth of efflux-deficient yeast | 1,200 tested, under 10 active | AID 1305 | max inhibition, % | S. cerevisiae efflux-deficient reporter strain, 5-FOA growth OD615, 2 days | shares compounds with RAM inhibit; call rule not given here
A number is an active result; . = inactive; / = no result given. Hits are enriched below; roughly 2.3% of the tested compounds scored in any of these assays.

SMILES	Arbovirus anti	RAM inhibit	ABCG2 inh	ABCB1 block	RAM 5-FOA
Cc1cccc(C(=O)N2CCCCCC2)c1[N+](=O)[O-]	.	.	.	.	/
O=C(CCNC(=O)c1ccccc1Cl)Nc1cc(C(F)(F)F)ccc1Cl	.	.	.	.	/
CSc1ccc(Cl)c(C(=O)NCCOc2cc(C(C)C)ccc2C)c1	.	14	.	.	.
Cc1cccc(-n2cnc3cc(C(=O)N4CCCCC4)ccc32)c1	.	.	.	.	/
COc1ccccc1N(CC(O)COc1c(C)cc(C)cc1C)S(=O)(=O)c1ccccc1 (stereo not drawn)	.	12	.	.	.
O=C(Nc1ccc(CN2CCOCC2)cc1)c1ccc(N2CCCC2)c([N+](=O)[O-])c1	.	.	.	.	/
COc1cc(/C=N/NC(=O)C(N)=O)ccc1OC(=O)c1cccs1	.	.	.	.	/
Cc1ccc(SCCNC(=S)Nc2ccc(C)c(C)c2)cc1	.	12.6	.	.	.
Cc1ccc(NC(=O)c2nc3nccc(C)n3n2)c(C)c1	.	.	.	.	/
O=C(NC1CCN(Cc2ccccc2)CC1)c1ccc(Cn2c(=S)[nH]c3ccc(N4CCOCC4)cc3c2=O)cc1	.	.	.	.	/
CC(C)OCCCNC(=O)C(NS(=O)(=O)c1ccc2c(c1)c(=O)n(C)c(=O)n2C)c1ccccc1 (stereo not drawn)	.	13.4	.	.	.
Cc1ccc(S(=O)(=O)N2CCC(=O)N(C(COCc3cccc(C(F)(F)F)c3)C(C)C)CC2)cc1 (stereo not drawn)	.	13	.	.	.
CCCCOc1ccc(C(=O)N/C(=C\c2ccc(OC)cc2)C(=O)OCc2ccco2)cc1	.	12	.	.	.
O=[N+]([O-])c1ccc(COc2cccc(CNc3ccc(Br)cc3)c2)cc1	.	14.2	.	.	.
Cc1ccc(-c2nc(NCc3ccco3)c3ccccc3n2)cc1	.	.	.	.	/
CCN(CC)C(=S)Nc1c(C)n(C)n(-c2ccccc2)c1=O	.	.	.	.	/
CCN(CC)S(=O)(=O)c1cc(NS(=O)(=O)c2cccc(Cl)c2)ccc1C	.	.	.	.	/
Cc1ccc(-c2ccc(C(=O)Nc3cccc(F)c3)o2)c2ccccc12	.	.	.	.	/
COc1ccccc1-n1c(CNC(=O)c2cccc([N+](=O)[O-])c2C)n[nH]c1=S	.	.	.	.	/
CCCCn1c(=O)c(CCC(=O)OC(C)C(=O)Nc2cccc(Cl)c2Cl)nc2ccccc21 (stereo not drawn)	.	16.1	.	.	.
N#Cc1ccsc1NC(=O)COC(=O)CCCSc1nc2ccccc2s1	.	15	.	.	.
O=C(Nc1ccc2c(c1)OCO2)c1ccc(COc2ccc3c(c2)CCC3)o1	.	11	.	.	.
OCCNc1nc(SCc2ccccc2)nc2sc3c(c12)CCC3	.	11.5	.	.	.
CN(CCOc1ccccc1)S(=O)(=O)c1ccc2oc3ccccc3c2c1	.	15	.	.	.
Cc1ccc(CNC(=S)Nc2ccc(C)c([N+](=O)[O-])c2)cc1	.	.	.	.	/
SMILES	Arbovirus anti	RAM inhibit	ABCG2 inh	ABCB1 block	RAM 5-FOA
O=C(COC(=O)C1(c2ccccc2F)CCCC1)Nc1ncc(C(F)(F)F)cc1Cl	.	12.2	.	.	.
COc1ccc(NC(=O)c2ccc(-c3ccc(C)c4ccccc34)o2)cc1	.	.	.	.	/
CCN(C(=O)CSc1ncnc2sc(C)c(C)c12)C1CCS(=O)(=O)C1 (stereo not drawn)	.	.	.	.	/
Cc1nnsc1Sc1ccccn1	.	.	.	.	/
Cc1ccc(-c2noc(-c3ccccc3F)n2)cc1	.	.	.	.	/
NC(=O)COC(=O)CCCSc1nc2ccccc2s1	.	.	.	.	/
Fc1cccc(CN2CCN(Cc3nc(-c4cnccn4)no3)CC2)c1	.	.	.	.	/
COc1ccnc(N2CCN(c3ccc(Cl)cc3)CC2)c1C#N	.	14.2	.	.	.
O=C(COC(=O)CCCN1C(=O)c2cccc3cccc(c23)C1=O)Nc1cccc(C(F)(F)F)c1	.	12	.	.	.
O=[N+]([O-])c1ccc(-c2nnc(-c3ccccc3)c(NCCCO)n2)cc1	.	13	.	.	.
O=C(CCn1cccc1)NCc1ccccc1	.	.	.	.	/
COc1ccc(N2Cc3cccc(C(=O)NC(C)CCc4ccco4)c3C2=O)cc1 (stereo not drawn)	.	.	.	.	/
FC(F)Sc1ccc(NC(=S)NCc2ccccc2)cc1	.	.	.	.	/
N#Cc1c(N)n(CCOC(=O)c2cccc(Br)c2)c2nc3ccccc3nc12	.	.	.	.	/
O=C(OC(c1ccc(NS(=O)(=O)c2ccccc2)cc1)(C(F)(F)F)C(F)(F)F)c1ccccc1	.	13	.	.	.
O=C(NCCn1cc(SCc2ccc(F)cc2)c2ccccc21)c1ccccc1F	.	13.3	.	.	.
O=C(O)CCCN1C(=O)/C(=C/c2cn(-c3ccccc3)nc2-c2cccs2)SC1=S	.	11.8	.	.	.
O=C(NC1C=CS(=O)(=O)C1)c1sc2ccccc2c1Cl (stereo not drawn)	.	.	.	.	/
COc1ccccc1N(CC(O)COc1ccc(C)cc1)S(=O)(=O)c1ccccc1 (stereo not drawn)	.	12	.	.	.
CN1C(=O)/C(=C/c2ccccc2OCc2cccc(F)c2)NC1=S	.	11	.	.	.
COC(=O)CSc1nc(N2CCCCC2)c2c(c1C#N)CCCC2	.	14	.	.	.
C=CCSc1nnc(CCCCCN2C(=O)c3cccc4cccc(c34)C2=O)o1	.	16	.	.	.
Cc1ccccc1NC(=O)/C(C#N)=C/c1ccsc1	.	.	.	.	/
CCOC(=O)C1C(c2ccc(C)o2)NC(=O)NC1(O)C(F)(F)F (stereo not drawn)	.	.	.	.	/
COc1ccc(Cc2nc(C(=O)Nc3ccc(F)cc3)cs2)cc1	.	16	.	.	.
SMILES	Arbovirus anti	RAM inhibit	ABCG2 inh	ABCB1 block	RAM 5-FOA
CCc1cc2c(Sc3nc4ccccc4s3)ncnc2s1	.	13	.	.	.
COc1ccc(O[C@H]2C=C[C@@H](c3ccccc3)O[C@@H]2CO/N=C(\C)CCC(=O)OC[C@H]2O[C@H](c3ccccc3)C=C[C@@H]2Oc2ccc(OC)cc2)cc1	.	25	.	.	.
Cc1cccc(/C=C\c2nc3ccccc3c(=O)[nH]2)c1	.	11	.	.	.
Cc1c(NC(=O)/C(C#N)=C/c2c(Oc3ccccc3)nc3ccccn3c2=O)c(=O)n(-c2ccccc2)n1C	.	.	.	.	/
Cc1cc2cc3c(cc2nc1SCC(=O)O)CCC3	.	.	.	.	/
COc1ccccc1C1=NNC(=Nc2cccc(S(=O)(=O)N(C)C)c2)SC1	.	.	.	.	/
O=c1cc(CN2CCN(c3ccc(O)cc3)CC2)nc2scc(-c3ccccc3)n12	.	.	.	.	/
